Measured values as given in ChEMBL document CHEMBL3526013, “Cannabinoid type 1 receptor antagonists modulate transport activity of multidrug resistance-associated proteins MRP1, MRP2, MRP3, and MRP4” (Drug Metab Dispos, 2011).
pKi: −log10 of the molar value.

Legend:
[1] = target: T1, ATP-binding cassette sub-family C member 2 (Homo sapiens, UniProt Q92887); test: Induction of MRP2-mediated E2-17betaG transport in human MRP2 expressing HEK293 cells at 7 uM during 5 mins; format: ADME, cell-based; settings: hek293, 5 min
T1 sequence (Q92887 whole entry): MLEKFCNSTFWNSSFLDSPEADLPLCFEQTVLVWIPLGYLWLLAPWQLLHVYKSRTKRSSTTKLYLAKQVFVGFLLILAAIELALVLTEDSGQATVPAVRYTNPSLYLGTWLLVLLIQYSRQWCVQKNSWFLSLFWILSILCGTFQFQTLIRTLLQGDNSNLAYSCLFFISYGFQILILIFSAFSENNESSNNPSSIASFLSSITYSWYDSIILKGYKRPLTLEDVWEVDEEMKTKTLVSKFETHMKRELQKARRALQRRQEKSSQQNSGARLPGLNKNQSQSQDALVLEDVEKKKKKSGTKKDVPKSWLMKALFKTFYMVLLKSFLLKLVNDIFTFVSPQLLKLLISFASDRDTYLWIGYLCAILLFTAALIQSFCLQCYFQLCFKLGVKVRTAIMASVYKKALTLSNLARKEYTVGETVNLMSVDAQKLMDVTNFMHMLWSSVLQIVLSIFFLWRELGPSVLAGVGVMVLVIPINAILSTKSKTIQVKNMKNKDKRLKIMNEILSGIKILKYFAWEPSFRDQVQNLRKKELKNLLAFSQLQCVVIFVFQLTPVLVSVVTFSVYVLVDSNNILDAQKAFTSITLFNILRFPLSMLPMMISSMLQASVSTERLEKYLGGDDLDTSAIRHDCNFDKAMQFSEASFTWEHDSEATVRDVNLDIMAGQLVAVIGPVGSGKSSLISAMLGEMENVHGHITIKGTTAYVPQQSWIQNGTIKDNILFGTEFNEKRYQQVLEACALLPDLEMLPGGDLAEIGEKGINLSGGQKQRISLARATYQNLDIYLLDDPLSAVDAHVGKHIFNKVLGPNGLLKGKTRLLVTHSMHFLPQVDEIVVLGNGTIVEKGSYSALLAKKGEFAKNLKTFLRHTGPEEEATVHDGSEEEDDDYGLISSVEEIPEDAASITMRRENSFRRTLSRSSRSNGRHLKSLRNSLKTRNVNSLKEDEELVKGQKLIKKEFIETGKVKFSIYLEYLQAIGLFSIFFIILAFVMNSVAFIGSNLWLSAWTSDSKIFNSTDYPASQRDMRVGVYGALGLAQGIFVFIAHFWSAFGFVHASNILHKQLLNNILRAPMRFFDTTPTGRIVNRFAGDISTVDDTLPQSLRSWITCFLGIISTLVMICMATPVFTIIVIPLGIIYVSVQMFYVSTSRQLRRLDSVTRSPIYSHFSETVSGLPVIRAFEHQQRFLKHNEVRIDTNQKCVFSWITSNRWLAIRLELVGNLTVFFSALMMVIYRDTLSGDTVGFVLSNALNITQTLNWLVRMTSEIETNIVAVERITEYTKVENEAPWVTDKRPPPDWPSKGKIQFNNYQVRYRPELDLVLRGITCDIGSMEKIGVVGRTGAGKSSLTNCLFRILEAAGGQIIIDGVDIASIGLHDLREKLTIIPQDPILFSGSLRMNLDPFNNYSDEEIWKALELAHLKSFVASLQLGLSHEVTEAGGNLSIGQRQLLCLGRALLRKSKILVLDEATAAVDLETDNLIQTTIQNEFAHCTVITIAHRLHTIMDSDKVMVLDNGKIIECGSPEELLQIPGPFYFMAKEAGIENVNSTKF
How it was run: (§1)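 Inside-out membrane vesicles from HEK293 cells transduced with MRP baculovirus (5 mM butyrate at 24 h, harvested day 3). Reaction: 7.5 µg vesicles in TS buffer pH 7.4 with 4 mM ATP, 10 mM MgCl2 and [3H]E2-17βG, 37°C for 5 min. E2-17βG was 0.16 µM (MRP1), 20 µM (MRP2) or 0.12 µM (MRP4). Uptake was read by rapid filtration and scintillation counting. ATP-dependent uptake was taken as ATP minus AMP values, with drug-free uptake set at 100%. Nominal 10 or 100 µM antagonist; actual concentration measured by LC-MS/MS. Three independent experiments.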

[2] = Retention time of the compound by LC-MS/MS method; format: physicochemical
How it was run: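 Reaction mix without radiolabel, AMP condition, with 7.5 μg eYFP vesicles. Supernatant after 16,000–20,000g spin diluted in 50% acetonitrile/0.1% TFA. Gradient of 0.1% TFA water/acetonitrile, 50→90% B over 5 min. Electrospray triple quadrupole. Duplicates, at least three experiments.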

[3] = target: T2, ATP-binding cassette sub-family C member 4 (Homo sapiens, UniProt O15439); test: Inhibition of MRP4-mediated E2-17betaG transport in human MRP4 expressing HEK293 cells at 7 uM during 5 mins; format: ADME, cell-based; settings: hek293, 5 min; how it was run: as §1
T2 sequence (O15439 whole entry): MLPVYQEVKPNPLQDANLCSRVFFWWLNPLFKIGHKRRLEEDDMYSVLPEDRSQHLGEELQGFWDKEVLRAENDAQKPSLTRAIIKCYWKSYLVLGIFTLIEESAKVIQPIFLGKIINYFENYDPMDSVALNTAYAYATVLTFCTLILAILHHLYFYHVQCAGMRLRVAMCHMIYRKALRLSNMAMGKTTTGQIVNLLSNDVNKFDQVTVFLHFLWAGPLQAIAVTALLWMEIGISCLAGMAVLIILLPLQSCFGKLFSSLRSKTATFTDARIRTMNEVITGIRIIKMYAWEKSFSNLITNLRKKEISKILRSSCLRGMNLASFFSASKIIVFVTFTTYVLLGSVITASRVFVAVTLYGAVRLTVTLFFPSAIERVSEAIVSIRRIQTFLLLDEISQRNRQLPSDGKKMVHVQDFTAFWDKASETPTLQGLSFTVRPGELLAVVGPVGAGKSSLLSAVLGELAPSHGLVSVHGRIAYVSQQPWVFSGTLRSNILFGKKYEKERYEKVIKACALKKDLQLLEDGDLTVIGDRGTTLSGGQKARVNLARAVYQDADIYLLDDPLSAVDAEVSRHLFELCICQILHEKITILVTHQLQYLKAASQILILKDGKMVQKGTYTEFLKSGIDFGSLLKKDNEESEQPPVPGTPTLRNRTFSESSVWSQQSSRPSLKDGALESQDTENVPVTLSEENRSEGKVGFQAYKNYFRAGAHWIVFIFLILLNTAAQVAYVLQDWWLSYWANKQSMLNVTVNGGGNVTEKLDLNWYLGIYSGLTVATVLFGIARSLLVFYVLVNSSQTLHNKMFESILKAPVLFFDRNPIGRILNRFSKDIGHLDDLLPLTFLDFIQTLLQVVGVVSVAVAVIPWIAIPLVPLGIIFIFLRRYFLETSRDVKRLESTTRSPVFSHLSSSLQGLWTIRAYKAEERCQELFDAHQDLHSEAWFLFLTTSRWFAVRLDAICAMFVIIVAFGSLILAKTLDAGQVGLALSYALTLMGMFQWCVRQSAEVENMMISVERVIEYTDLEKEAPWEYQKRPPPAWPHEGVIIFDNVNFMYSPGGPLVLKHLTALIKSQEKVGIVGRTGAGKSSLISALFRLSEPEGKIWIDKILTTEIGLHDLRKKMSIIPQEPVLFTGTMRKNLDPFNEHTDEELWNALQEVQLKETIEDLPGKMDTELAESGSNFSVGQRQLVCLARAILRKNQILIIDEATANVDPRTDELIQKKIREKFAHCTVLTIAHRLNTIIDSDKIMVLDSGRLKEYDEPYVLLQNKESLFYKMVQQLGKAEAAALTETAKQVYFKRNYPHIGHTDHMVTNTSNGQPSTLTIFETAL

[4] = target: T3, Multidrug resistance-associated protein 1 (Homo sapiens, UniProt P33527); test: Inhibition of MRP1-mediated E2-17betaG transport in human MRP1 expressing HEK293 cells at 7 uM during 5 mins; format: ADME, cell-based; settings: hek293, 5 min; how it was run: as §1
T3 sequence (P33527 whole entry): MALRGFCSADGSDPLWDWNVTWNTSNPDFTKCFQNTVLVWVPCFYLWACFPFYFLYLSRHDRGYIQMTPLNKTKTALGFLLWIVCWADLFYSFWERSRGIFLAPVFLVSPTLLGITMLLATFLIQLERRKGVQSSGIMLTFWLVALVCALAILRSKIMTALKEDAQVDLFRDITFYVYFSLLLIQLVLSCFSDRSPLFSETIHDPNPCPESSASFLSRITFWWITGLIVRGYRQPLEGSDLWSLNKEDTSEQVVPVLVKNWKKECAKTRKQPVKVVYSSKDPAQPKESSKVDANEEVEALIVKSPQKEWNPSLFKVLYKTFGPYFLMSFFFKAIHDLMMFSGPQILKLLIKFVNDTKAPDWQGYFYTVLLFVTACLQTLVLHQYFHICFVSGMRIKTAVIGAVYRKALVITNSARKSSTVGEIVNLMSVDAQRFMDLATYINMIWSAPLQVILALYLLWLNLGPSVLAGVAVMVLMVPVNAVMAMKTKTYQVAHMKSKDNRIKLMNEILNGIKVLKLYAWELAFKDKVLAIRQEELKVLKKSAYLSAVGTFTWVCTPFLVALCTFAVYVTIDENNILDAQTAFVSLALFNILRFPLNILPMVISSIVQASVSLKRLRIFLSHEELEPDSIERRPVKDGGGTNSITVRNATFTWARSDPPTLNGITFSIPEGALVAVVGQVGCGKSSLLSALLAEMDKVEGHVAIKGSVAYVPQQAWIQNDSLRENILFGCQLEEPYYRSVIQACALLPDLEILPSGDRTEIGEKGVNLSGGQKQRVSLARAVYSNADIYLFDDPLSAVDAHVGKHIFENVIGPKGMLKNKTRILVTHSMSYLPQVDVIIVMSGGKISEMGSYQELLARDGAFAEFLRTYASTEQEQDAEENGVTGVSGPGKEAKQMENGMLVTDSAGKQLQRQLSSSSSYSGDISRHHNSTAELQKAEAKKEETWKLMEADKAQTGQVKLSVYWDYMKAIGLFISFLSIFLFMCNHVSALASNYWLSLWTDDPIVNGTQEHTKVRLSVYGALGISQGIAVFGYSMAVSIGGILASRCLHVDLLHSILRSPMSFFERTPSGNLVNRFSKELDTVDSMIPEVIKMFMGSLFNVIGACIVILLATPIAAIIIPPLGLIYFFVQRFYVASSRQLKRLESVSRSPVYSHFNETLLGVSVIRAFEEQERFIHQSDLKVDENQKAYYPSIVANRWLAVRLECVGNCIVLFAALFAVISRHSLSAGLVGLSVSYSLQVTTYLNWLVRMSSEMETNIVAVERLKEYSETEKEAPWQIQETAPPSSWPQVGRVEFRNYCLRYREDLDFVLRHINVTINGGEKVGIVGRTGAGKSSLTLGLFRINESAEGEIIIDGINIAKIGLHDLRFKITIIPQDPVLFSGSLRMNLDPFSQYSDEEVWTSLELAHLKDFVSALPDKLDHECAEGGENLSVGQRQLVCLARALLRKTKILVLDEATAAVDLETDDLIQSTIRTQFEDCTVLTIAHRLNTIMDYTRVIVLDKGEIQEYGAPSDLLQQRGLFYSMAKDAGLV

[5] = target: T2, ATP-binding cassette sub-family C member 4; test: Inhibition of MRP4-mediated E2-17betaG transport in human MRP4 expressing HEK293 cells at 33 uM during 5 mins; format: ADME, cell-based; settings: hek293, 5 min; how it was run: as §1
[6] = target: T3, Multidrug resistance-associated protein 1; test: Inhibition of MRP1-mediated E2-17betaG transport in human MRP1 expressing HEK293 cells at 33 uM during 5 min; format: ADME, cell-based; settings: hek293, 5 min; how it was run: as §1
Rattus norvegicus = test: Attenuation of CP55940-induced hypotension in iv dosed rat; format: functional
How it was run: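 Male normotensive anaesthetized Wistar rats; antagonist given i.v. at several doses (n=2 per dose) 10 min before CP55,940 0.1 mg/kg i.v. Hypotension develops within 1 min; lowest blood pressure taken as the hypotensive effect. ED50 is the dose inhibiting the CP55,940 hypotensive effect by 50%, calculated from the linear part of the percentage dose-response curve.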

[7] = target: T1, ATP-binding cassette sub-family C member 2; test: Induction of MRP2-mediated E2-17betaG transport in human MRP2 expressing HEK293 cells at 33 uM during 5 mins; format: ADME, cell-based; settings: hek293, 5 min; how it was run: as §1
[8] = target: T2, ATP-binding cassette sub-family C member 4; test: Inhibition of MRP4-mediated E2-17betaG transport in human MRP4 expressing HEK293 cells at 1 to 3 uM during 5 mins; format: ADME, cell-based; settings: hek293, 5 min
How it was run: (§2)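 MRP4-expressing HEK293 inside-out vesicles (baculovirus transduction). 7.5 μg protein with 4 mM ATP, 10 mM MgCl2 in TS buffer and 0.12 μM [3H]E2-17βG, 5 min at 37°C. Filter-bound radioactivity counted; AMP control subtracted for ATP-dependent uptake. Nominal 10/100 μM antagonist, actual concentrations by LC-MS/MS. Percent of untreated, three independent experiments.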

[9] = target: T3, Multidrug resistance-associated protein 1; test: Inhibition of MRP1-mediated E2-17betaG transport in human MRP1 expressing HEK293 cells at 1 to 3 uM during 5 mins; format: ADME, cell-based; settings: hek293, 5 min
How it was run: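 Inside-out membrane vesicles from MRP1-baculovirus-transduced HEK293 cells. 7.5 μg vesicles in TS buffer, 4 mM ATP, 10 mM MgCl2, 0.16 μM [3H]E2-17βG, 5 min at 37°C. Stopped on ice, then rapid filtration and scintillation counting. ATP minus AMP uptake taken as net. Nominal 10 or 100 μM antagonist, actual levels by LC-MS/MS. Expressed as % of untreated. Three independent experiments.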

[10] = target: T1, ATP-binding cassette sub-family C member 2; test: Induction of MRP2-mediated E2-17betaG transport in human MRP2 expressing HEK293 cells at 0.7 to 1.3 uM during 5 mins; format: ADME, cell-based; settings: hek293, 5 min
How it was run: (§3)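 Inside-out membrane vesicles from HEK293 cells transduced with MRP2 baculovirus (sodium butyrate 5 mM added at 24 h, harvested day 3). 7.5 μg vesicles in TS buffer (pH 7.4) with 4 mM ATP, 10 mM MgCl2, 20 μM [3H]E2-17βG, 5 min at 37°C. Rapid filtration and scintillation counting; AMP values subtracted. Nominal 10 and 100 μM antagonist, actual levels measured by LC-MS/MS. Untreated set at 100%. Three independent experiments.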

[11] = target: T1, ATP-binding cassette sub-family C member 2; test: Induction of MRP2-mediated E2-17betaG transport in human MRP2 expressing HEK293 cells at 1 to 3 uM during 5 mins; format: ADME, cell-based; settings: hek293, 5 min; how it was run: as §3
[12] = Cmax in male human subjects; format: ADME, organism-based; settings: in vivo
[13] = target: T1, ATP-binding cassette sub-family C member 2; test: Induction of MRP2-mediated E2-17betaG transport in human MRP2 expressing HEK293 cells at 4 uM during 5 mins; format: ADME, cell-based; settings: hek293, 5 min; how it was run: as §3
[14] = target: ATP-binding cassette sub-family C member 3 (Homo sapiens, UniProt O15438); test: Inhibition of MRP3-mediated E2-17betaG transport in human MRP3 expressing HEK293 cells in presence of 15 uM E2-17betaG; format: ADME, cell-based
ATP-binding cassette sub-family C member 3, sequence (O15438 whole entry): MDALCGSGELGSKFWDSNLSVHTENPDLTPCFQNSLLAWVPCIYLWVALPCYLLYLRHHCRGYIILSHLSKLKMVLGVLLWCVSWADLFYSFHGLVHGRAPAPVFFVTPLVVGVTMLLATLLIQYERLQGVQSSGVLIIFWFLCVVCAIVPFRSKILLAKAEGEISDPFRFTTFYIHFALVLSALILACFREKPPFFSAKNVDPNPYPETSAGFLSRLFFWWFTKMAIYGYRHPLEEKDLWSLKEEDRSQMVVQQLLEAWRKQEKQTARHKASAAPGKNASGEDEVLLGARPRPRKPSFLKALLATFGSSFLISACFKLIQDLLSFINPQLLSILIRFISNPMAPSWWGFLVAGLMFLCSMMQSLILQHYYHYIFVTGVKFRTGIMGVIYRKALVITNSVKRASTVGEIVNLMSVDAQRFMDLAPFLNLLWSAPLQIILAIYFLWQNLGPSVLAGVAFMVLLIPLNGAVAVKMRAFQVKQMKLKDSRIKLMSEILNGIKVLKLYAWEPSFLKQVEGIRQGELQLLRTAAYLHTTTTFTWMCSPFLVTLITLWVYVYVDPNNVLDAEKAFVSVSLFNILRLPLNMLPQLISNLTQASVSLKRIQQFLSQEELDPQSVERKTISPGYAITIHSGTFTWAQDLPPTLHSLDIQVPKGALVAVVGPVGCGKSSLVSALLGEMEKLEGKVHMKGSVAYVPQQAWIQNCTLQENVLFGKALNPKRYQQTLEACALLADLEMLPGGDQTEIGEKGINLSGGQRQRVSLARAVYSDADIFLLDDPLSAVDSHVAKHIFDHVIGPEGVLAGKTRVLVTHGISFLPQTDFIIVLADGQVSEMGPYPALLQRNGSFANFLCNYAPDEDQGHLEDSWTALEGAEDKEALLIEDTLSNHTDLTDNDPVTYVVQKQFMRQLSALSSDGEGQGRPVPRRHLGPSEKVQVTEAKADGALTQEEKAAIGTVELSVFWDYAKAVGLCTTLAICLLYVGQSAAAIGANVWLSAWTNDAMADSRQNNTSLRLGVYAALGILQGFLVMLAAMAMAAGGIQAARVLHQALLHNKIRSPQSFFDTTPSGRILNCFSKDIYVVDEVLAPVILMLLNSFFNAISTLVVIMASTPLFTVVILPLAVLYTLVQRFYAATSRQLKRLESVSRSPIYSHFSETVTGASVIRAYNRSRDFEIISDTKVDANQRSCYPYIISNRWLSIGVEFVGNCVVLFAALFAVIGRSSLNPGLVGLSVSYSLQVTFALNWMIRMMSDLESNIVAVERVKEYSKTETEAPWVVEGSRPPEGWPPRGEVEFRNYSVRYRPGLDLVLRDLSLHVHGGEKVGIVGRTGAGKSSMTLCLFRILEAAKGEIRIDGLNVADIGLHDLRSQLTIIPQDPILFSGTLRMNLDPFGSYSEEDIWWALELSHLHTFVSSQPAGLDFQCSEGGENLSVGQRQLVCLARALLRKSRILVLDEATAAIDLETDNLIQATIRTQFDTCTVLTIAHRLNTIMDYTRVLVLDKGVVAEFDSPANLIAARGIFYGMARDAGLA
How it was run: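 Vesicles from MRP3-transduced HEK293 cells. 7.5 μg in TS buffer with 4 mM ATP and 10 mM MgCl2, substrate [3H]E2-17βG at 15 μM, with antagonists at high concentrations. Incubated at 37°C, filtered and counted. ATP-dependent uptake calculated by AMP subtraction.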

[15] = target: T2, ATP-binding cassette sub-family C member 4; test: Noncompetitive inhibition of MRP4-mediated E2-17betaG transport in human MRP4 expressing HEK293 cells by Dixon plot; format: ADME, cell-based
MRP4 (ABCC4) = target: T4, MRP4 (ABCC4) (Homo sapiens, UniProt O15439); test: Inhibition of MRP4-mediated E2-17betaG transport in human MRP4 expressing HEK293 cells at 4 uM during 5 mins; format: ADME, cell-based; settings: probe E2-17betaG; how it was run: as §2
T4 sequence (O15439 whole entry): T2 sequence (O15439 whole entry)

[16] = target: T2, ATP-binding cassette sub-family C member 4; test: Inhibition of MRP4-mediated E2-17betaG transport in human MRP4 expressing HEK293 cells in presence of 0.1 to 1 uM E2-17betaG

With C/N=C(\NS(=O)(=O)N(C)C(C)C)N1CC(c2ccccc2)C(c2ccc(Cl)cc2)=N1 (stereo not given) the Activity [1] was 543%, the Retention_time [2] was 4.2 min and the “inhibition (INH)” value [3] was “Active”. The “inhibition (INH)” value [4] was “Active”.

With C/N=C(\NS(=O)(=O)N(C)C)N1CC(c2ccccc2)C(c2ccc(Cl)cc2)=N1 (stereo not given) the “inhibition (INH)” value [5] was “Active”, the “inhibition (INH)” value [6] was “Active” and the Retention_time [2] was 3.2 min. It also gave an ED50 (Rattus norvegicus) of over 0.3 mg/kg and an Activity [7] of 543%.

For C/N=C(\NS(=O)(=O)N1CCSCC1)N1CC(c2ccccc2)C(c2ccc(Cl)cc2)=N1 (stereo not given), the “inhibition (INH)” value [8] was “Not Active”, the “inhibition (INH)” value [9] was “Not Active” and the Retention_time [2] was 4 min. For the same molecule, the Activity [10] was 256% and the Activity [11] was 349%.

In the case of CN=C(NS(=O)(=O)N1CCS(=O)(=O)CC1)N1CC(c2ccccc2)C(c2ccc(Cl)cc2)=N1 (stereo not given), the “inhibition (INH)” value [8] was “Not Active”, the “inhibition (INH)” value [9] was “Not Active” and the Retention_time [2] was 2.6 min. For the same molecule, the Activity [11] was “Not Active”.

Work on Cc1c(C(=O)NN2CCCCC2)nn(-c2ccc(Cl)cc2Cl)c1-c1ccc(Cl)cc1 [RIMONABANT] yielded a Cmax [12] of 0.4 µM, an Activity [13] of 513% and a Retention_time [2] of 3.2 min. The “inhibition (INH)” value [14] was “Active”, the pKi [15] was 5.40 and the inhibition at 5 min, 4 µM (MRP4 (ABCC4)) was -58%. For the same molecule, the “inhibition (INH)” value [16] was “Active”.
